According to paper PMC2151581 (The Journal of General Physiology, 2006):
Ends that are not written are not given here.

What was measured:
BK channels = conditions: wild type and calcium bowl mutant channels; ref Zakharov et al., 2005; cited from earlier work
[1] = biological target: Drosophila Slowpoke calcium-dependent potassium channel (dSlo) (Drosophila melanogaster, UniProt Q03720); assay: Inside-out patch recording of dSlo current with peptide on the cytoplasmic side; assay type: cell-based
How it was run: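 Inside-out patches came from CHO cells transfected with dSlo, in symmetrical 150 mM KCl, 0.5 mM HEDTA, 1 mM Mg²⁺, 10 mM HEPES pH 7.2, with 7 μM free Ca²⁺, at room temperature. Peptide was dissolved in the bath (cytoplasmic side). Patches were stepped from −80 to +140 mV; the mean current over the last 10 ms was normalized to the same patch before peptide. A Hill equation fit across concentrations gave IC50.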

dSlo = assay: Coimmunoprecipitation of Slobs with dSlo from CHO cell lysates, Western blot; assay type: binding, Drosophila; conditions: cotransfected CHO cells, anti-Slob immunoprecipitation
How it was run: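 Slobs were cotransfected with the channel into CHO cells (Ham's F-12, 10% FBS, penicillin/streptomycin) using Lipofectamine 2000. Lysis was 1 d later in Tris-HCl pH 7.5/NaCl/KCl/NaF/1% CHAPS buffer with DTT and protease inhibitors. The 16,000 g supernatant was incubated with anti-Slob for 2 h at 4°C, then protein A/G agarose overnight at 4°C, with four PBS washes. SDS-PAGE, nitrocellulose, anti-dSlo 1 h at RT, HRP anti-rabbit, ECL. Controls were blank vector and nontransfected cells.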

[2] = test system: dSloD5N5 (calcium bowl mutant of dSlo); assay type: cell-based, Drosophila
How it was run: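 CHO cells were cotransfected 1:1 (molar) with dSloD5N5 and Slob57 or truncation mutants using Lipofectamine 2000. Whole-cell recording was done 1 d later at room temperature with 2–4 MΩ pipettes, in symmetrical 150 mM KCl, 0.5 mM HEDTA, 2 mM MgCl₂, 10 mM HEPES pH 7.2, with 110 or 300 μM free Ca²⁺ in the pipette. Holding was −80 mV, then −120 mV afterward. 350-ms pulses were used for inactivation; 100-ms pulses gave G–V from peak tail currents and V1/2. Mean ± SEM, ANOVA/Bonferroni.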

Drosophila Slowpoke calcium-dependent potassium channel (dSlo), sequence (Q03720 whole entry): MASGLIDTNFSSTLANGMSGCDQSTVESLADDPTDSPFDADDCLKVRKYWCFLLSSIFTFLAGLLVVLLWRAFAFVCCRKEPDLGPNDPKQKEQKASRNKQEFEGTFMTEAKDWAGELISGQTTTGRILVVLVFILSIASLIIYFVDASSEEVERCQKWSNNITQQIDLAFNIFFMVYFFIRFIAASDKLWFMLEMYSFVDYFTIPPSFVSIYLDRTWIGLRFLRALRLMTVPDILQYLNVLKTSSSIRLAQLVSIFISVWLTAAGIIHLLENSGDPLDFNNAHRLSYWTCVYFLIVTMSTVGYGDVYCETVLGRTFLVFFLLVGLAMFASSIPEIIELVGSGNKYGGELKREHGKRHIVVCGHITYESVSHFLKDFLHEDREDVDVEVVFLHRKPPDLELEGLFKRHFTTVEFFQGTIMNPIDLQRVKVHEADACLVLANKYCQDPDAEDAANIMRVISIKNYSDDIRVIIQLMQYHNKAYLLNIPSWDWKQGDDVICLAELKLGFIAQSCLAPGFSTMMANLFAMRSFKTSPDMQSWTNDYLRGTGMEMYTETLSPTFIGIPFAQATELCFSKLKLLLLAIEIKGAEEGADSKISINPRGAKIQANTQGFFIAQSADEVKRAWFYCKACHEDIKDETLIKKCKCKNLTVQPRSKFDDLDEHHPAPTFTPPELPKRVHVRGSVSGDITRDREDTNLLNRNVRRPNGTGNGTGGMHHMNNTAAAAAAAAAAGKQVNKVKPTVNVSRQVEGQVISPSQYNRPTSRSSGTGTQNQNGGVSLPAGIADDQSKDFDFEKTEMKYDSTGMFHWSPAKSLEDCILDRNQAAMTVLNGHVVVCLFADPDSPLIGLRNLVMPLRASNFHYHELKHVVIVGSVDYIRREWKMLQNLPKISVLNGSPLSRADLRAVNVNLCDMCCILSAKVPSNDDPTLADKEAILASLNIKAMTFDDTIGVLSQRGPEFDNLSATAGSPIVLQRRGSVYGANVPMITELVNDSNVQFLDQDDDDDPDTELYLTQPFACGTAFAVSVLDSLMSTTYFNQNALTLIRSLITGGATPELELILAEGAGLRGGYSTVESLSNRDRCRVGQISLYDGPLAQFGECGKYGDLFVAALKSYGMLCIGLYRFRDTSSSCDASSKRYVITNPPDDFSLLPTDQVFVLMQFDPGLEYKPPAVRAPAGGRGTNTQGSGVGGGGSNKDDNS

## CC(=O)c1c(O)c(C)c(O)c(Cc2c(O)c3c(c(C(=O)/C=C/c4ccccc4)c2O)OC(C)(C)C=C3)c1O [mallotoxin]
BK channels
  Ca2+ dependence of the modulation of BK channels: independent of Ca^2+ binding

## MFKFNK [MFKFNK]
[1]
  IC50: 31 µM
  Kd: 162 µM

B1: Slob57ΔN5: amino-terminal five residue–truncated Slob57 (deletion of residues 2–6) (protein)
chain: MAAQQQRIDNRNSAVTGHDPFVRPPVPEKKVRNIMKKLHKANGLKRSNSAIEFDVSALTAANRRQIYSSNRSASSEQDNSDLSEHSEKSPLVSARLDNLARLFFSKSMPAETGSRDTIDSVLTTRPNIKYQYSALDSGNGIVERSPRERAQREKALNATQEWIQGANGRYEVIAHLDEIGSRHGKNWFLVTDASVRTDRLQTLLPLPPDCVAFEDLPPNECAREILMELLGSLHHPYIYPVLDLGFLRNSSYNYACLVTPFNSRGSLKDLIYKAQWNEPWARKYTRKPNGLPVSQVQRLGRQILEALLFLKERGFPLHGHLHSGNVILQNGAARLSGLENGLLGLSSRINAVMWSRSVTEIENVDIVCFGHLLYEMCTGQELTTPKPSMRVLEMELQHYPQIGQTRKQILEILGLIFEPPSGVCPSVEDLVLCDLFRSIDLRELRGPCFSTIKPSLSRSTLNLLQAVKKRQCASLGHSLSEANSPCTPPSTPHDRRTGVLPAPYEVFRMY
dSlo
  binding to dSlo (coimmunoprecipitation): still bind to dSlo

B2: Slob57: ion channel auxiliary protein that binds to and modulates the Drosophila Slowpoke channel (dSlo) (protein)
chain: MFKFNKAAQQQRIDNRNSAVTGHDPFVRPPVPEKKVRNIMKKLHKANGLKRSNSAIEFDVSALTAANRRQIYSSNRSASSEQDNSDLSEHSEKSPLVSARLDNLARLFFSKSMPAETGSRDTIDSVLTTRPNIKYQYSALDSGNGIVERSPRERAQREKALNATQEWIQGANGRYEVIAHLDEIGSRHGKNWFLVTDASVRTDRLQTLLPLPPDCVAFEDLPPNECAREILMELLGSLHHPYIYPVLDLGFLRNSSYNYACLVTPFNSRGSLKDLIYKAQWNEPWARKYTRKPNGLPVSQVQRLGRQILEALLFLKERGFPLHGHLHSGNVILQNGAARLSGLENGLLGLSSRINAVMWSRSVTEIENVDIVCFGHLLYEMCTGQELTTPKPSMRVLEMELQHYPQIGQTRKQILEILGLIFEPPSGVCPSVEDLVLCDLFRSIDLRELRGPCFSTIKPSLSRSTLNLLQAVKKRQCASLGHSLSEANSPCTPPSTPHDRRTGVLPAPYEVFRMY
[2]; 100-ms test pulse, 110 μM free Ca2+
  shift of the conductance–voltage relationship of dSloD5N5: does not rightward shift
[2]; 100-ms test pulse, 300 μM free Ca2+
  modulation of V1/2 of dSloD5N5: not modulated
[2]; coexpression in CHO cells, whole cell, 110 μM free Ca2+, 350-ms test pulse
  inactivation of dSloD5N5: causes dSloD5N5 inactivation

B3: Slob57ΔN15: amino-terminal 15 residue–truncated Slob57 (deletion of residues 2–16) (protein)
chain: MNSAVTGHDPFVRPPVPEKKVRNIMKKLHKANGLKRSNSAIEFDVSALTAANRRQIYSSNRSASSEQDNSDLSEHSEKSPLVSARLDNLARLFFSKSMPAETGSRDTIDSVLTTRPNIKYQYSALDSGNGIVERSPRERAQREKALNATQEWIQGANGRYEVIAHLDEIGSRHGKNWFLVTDASVRTDRLQTLLPLPPDCVAFEDLPPNECAREILMELLGSLHHPYIYPVLDLGFLRNSSYNYACLVTPFNSRGSLKDLIYKAQWNEPWARKYTRKPNGLPVSQVQRLGRQILEALLFLKERGFPLHGHLHSGNVILQNGAARLSGLENGLLGLSSRINAVMWSRSVTEIENVDIVCFGHLLYEMCTGQELTTPKPSMRVLEMELQHYPQIGQTRKQILEILGLIFEPPSGVCPSVEDLVLCDLFRSIDLRELRGPCFSTIKPSLSRSTLNLLQAVKKRQCASLGHSLSEANSPCTPPSTPHDRRTGVLPAPYEVFRMY
dSlo
  binding to dSlo (coimmunoprecipitation): still bind to dSlo
